ChEMBL document CHEMBL4052661, “Structure Based Design of N-(3-((1H-Pyrazolo[3,4-b]pyridin-5-yl)ethynyl)benzenesulfonamides as Selective Leucine-Zipper and Sterile-α Motif Kinase (ZAK) Inhibitors” (J Med Chem, 2017)

How the values were obtained:
[1] = biological target: Serine/threonine-protein kinase B-raf (Homo sapiens, UniProt P15056); experiment: Inhibition of wild type GST-tagged recombinant human full-length B-RAF expressed in baculovirus expression system using Ser/Thr3 as substrate after 1 hr by FRET-based Z'-Lyte assay
How it was run: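 Z'-Lyte FRET assay with Ser/Thr3 peptide in kinase buffer; the final reaction held 0.002 ng B-Raf for wild type. Incubated 1 h at room temperature, then 1 h development to cleave nonphosphorylated peptide, then stop reagent. Means of 3 independent experiments.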

[2] = biological target: T1, Mitogen-activated protein kinase kinase kinase 20 (Homo sapiens, UniProt Q9NYL2); experiment: Inhibition of N-terminal GST-tagged recombinant human full-length ZAK expressed in baculovirus infected Sf9 insect cells using MBP as substrate after 30 mins by ADP-Glo assay
How it was run: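 ZAK activity by ADP-Glo luminescence with MBP as substrate, ATP and serially diluted compound. Reaction started by adding ATP and run 30 min at room temperature. ADP-Glo reagent was added to stop it (40 min), then detection reagent for 30 min before reading luminescence. Curves fitted; each experiment repeated at least 3 times.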

[3] = biological target: Serine/threonine-protein kinase B-raf (Homo sapiens, UniProt P15056, V600E); experiment: Inhibition of recombinant human B-RAF V600E mutant using Ser/Thr3 as substrate after 1 hr by FRET-based Z'-Lyte assay
[4] = biological target: T1, Mitogen-activated protein kinase kinase kinase 20

Serine/threonine-protein kinase B-raf (Homo sapiens, UniProt P15056, V600E), sequence (P15056 2-766 V600E limits assumed): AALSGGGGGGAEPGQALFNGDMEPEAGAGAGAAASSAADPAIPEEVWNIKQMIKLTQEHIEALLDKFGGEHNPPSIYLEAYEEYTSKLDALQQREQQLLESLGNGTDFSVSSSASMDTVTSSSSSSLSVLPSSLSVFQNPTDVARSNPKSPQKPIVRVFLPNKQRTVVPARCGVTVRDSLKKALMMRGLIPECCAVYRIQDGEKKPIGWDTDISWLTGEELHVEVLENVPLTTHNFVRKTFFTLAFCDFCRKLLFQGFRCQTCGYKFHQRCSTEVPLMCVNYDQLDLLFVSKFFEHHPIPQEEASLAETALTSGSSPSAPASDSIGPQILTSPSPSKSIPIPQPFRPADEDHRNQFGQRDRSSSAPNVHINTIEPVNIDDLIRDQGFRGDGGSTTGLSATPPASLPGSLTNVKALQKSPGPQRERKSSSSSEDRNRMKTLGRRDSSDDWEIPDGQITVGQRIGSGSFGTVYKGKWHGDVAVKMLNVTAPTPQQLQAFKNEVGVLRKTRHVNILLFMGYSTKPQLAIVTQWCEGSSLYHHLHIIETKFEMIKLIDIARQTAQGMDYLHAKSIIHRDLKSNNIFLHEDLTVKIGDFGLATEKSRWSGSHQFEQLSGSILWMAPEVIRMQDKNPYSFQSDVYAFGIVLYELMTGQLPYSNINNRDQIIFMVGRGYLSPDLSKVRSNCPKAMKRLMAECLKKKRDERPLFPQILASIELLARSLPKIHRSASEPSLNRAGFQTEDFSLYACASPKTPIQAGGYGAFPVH
T1 sequence (Q9NYL2 whole entry): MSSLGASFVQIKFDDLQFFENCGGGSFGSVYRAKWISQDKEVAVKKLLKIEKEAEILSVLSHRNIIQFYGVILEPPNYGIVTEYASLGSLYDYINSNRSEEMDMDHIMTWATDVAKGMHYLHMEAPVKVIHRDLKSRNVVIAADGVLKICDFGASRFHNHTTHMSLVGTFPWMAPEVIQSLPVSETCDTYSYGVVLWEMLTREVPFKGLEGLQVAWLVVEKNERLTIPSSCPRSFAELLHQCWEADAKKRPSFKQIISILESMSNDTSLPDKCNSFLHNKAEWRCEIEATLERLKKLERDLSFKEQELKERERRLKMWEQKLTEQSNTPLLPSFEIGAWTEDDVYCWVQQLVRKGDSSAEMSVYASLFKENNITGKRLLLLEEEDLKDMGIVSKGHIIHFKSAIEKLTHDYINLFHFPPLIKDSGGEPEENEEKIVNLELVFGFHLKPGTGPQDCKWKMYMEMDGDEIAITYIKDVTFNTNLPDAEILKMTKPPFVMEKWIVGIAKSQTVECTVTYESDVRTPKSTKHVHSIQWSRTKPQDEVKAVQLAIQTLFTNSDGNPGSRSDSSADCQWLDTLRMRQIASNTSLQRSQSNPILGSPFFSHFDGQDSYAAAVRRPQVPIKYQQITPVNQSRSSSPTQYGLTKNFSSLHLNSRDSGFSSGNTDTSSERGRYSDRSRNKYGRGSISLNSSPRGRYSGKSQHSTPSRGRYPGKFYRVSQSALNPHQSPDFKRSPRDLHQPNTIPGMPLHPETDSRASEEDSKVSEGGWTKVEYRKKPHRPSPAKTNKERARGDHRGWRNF
Serine/threonine-protein kinase B-raf (Homo sapiens, UniProt P15056), sequence (P15056 whole entry): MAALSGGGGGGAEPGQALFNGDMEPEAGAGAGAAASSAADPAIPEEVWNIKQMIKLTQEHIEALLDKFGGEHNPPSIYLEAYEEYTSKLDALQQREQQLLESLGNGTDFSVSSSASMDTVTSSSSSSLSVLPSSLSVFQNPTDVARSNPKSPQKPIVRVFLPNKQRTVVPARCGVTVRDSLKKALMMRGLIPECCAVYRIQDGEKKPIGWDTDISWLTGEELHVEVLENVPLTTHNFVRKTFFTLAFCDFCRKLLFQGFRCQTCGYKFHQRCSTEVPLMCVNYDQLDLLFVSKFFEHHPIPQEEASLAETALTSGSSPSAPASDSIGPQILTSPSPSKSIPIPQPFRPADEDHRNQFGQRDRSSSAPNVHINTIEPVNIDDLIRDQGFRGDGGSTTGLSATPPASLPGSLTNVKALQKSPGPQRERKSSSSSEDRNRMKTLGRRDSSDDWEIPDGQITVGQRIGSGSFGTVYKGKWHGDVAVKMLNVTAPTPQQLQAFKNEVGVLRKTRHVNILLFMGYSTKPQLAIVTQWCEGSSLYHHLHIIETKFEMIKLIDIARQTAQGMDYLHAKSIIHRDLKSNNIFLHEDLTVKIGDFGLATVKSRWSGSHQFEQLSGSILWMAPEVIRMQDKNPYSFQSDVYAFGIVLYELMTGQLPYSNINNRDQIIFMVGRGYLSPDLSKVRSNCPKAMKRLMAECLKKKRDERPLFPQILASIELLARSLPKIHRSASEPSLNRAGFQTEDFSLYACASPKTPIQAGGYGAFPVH

Q: For `COc1n[nH]c2ncc(C#Cc3c(F)ccc(NS(=O)(=O)c4cccc(Cl)c4Cl)c3F)cc12`, which IC50 [1] is on record?
A: > 2000 nM

Q: And the IC50 [2]?
A: 9.6 nM

Q: And the IC50 [3]?
A: > 10000 nM

Q: With `COc1n[nH]c2ncc(C#Cc3c(F)ccc(NS(=O)(=O)c4ccccc4)c3F)cc12` as the compound, how does the IC50 [1] read?
A: > 10000 nM

Q: And the IC50 [2]?
A: 19.2 nM

Q: What about the IC50 [3] of the same compound?
A: 169 nM

Q: How did the IC50 [1] turn out when `CC(C)Oc1n[nH]c2ncc(C#Cc3c(F)ccc(NS(=O)(=O)c4cccc(Cl)c4)c3F)cc12` was run?
A: > 10000 nM

Q: And the IC50 [2]?
A: 42.7 nM

Q: And the IC50 [3]?
A: > 2000 nM

Q: `COc1n[nH]c2ncc(C#Cc3c(F)ccc(NS(=O)(=O)c4cccc(C)c4)c3F)cc12` was tested. Which IC50 [1] did it give?
A: > 10000 nM

Q: And the IC50 [2]?
A: 12.1 nM

Q: And the IC50 [3]?
A: > 10000 nM

Q: How did the IC50 [1] turn out when `COc1n[nH]c2ncc(C#Cc3c(F)ccc(NS(=O)(=O)c4cccc(Cl)c4)c3F)cc12` was run?
A: > 6000 nM

Q: And the IC50 [2]?
A: 4.2 nM

Q: And the IC50 [3]?
A: 902 nM

Q: `COc1cccc(S(=O)(=O)Nc2ccc(F)c(C#Cc3cnc4[nH]nc(OC)c4c3)c2F)c1` was tested. Which IC50 [1] did it give?
A: > 1000 nM

Q: And the IC50 [2]?
A: 7.5 nM

Q: And the IC50 [3]?
A: > 7000 nM

Q: How did the IC50 [1] turn out when `O=S(=O)(Nc1ccc(F)c(C#Cc2cnc3[nH]ncc3c2)c1F)c1cccc(Cl)c1` was run?
A: > 5000 nM

Q: And the IC50 [2]?
A: 5.1 nM

Q: And the IC50 [3]?
A: > 10000 nM

Q: Which results are given for `CCCS(=O)(=O)Nc1ccc(F)c(C(=O)c2c[nH]c3ncc(-c4ccc(Cl)cc4)cc23)c1F` [VEMURAFENIB]?
A: IC50 [4]: 23 nM; IC50 [2]: 31.4 nM
